Results on 1 compound are retold here after ChEMBL document CHEMBL4000256, “Light-Regulated NO Release as a Novel Strategy To Overcome Doxorubicin Multidrug Resistance” (ACS Med Chem Lett, 2017).

The test system of data set [1] is Fibroblast. The experiment in a line: Cytotoxicity against 7 mW/cm'2 irradiated human fibroblasts at 5 uM measured after 20 mins by spectrophotometric method. The class given is cell-based. The gist of the method: (§1)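 Human fibroblasts or rat H9c2 cardiomyocytes kept 20 min at room temperature in PBS, either in the dark or irradiated at λexc 400 nm, 7 mW/cm2, with or without 5 μM test agent. Cytotoxicity measured in triplicate; means ± SD, n = 3.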

The subject of data set [2] is Fibroblast. In words: Dark toxicity against human fibroblasts at 5 uM measured after 20 mins by spectrophotometric method. The class given is cell-based. The gist of the method:
as §1

Data set [3] has as its system M14. In words: Dark toxicity in human M14 cells assessed as increase in nitrite levels at 5 uM measured after 20 mins by Griess reagent based spectrophotometric method. The class given is cell-based. As to conditions: m14, 20 min. (Griess reagent forms a coloured azo dye with nitrite.)
In data set [4] the test system is M14. The experiment in a line: Cytotoxicity against 7 mW/cm'2 irradiated human M14 cells assessed as increase in LDH release at 5 uM measured after 20 mins by spectrophotometric method. The data set is classed as functional, cell-based. The gist of the method: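 Cells (M14 melanoma, human fibroblasts or rat H9c2 cardiomyocytes) kept 20 min at room temperature in PBS under 400 nm light (7 mW/cm2), alone or with 5 μM compound, given alone or with equimolar 5 μM doxorubicin. Damage read as extracellular LDH release. Triplicate measurements, n = 3.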
For orientation: LDH in the medium is a marker of cell lysis.

The species named for a further data set is Bos taurus. In words: Binding affinity to calf thymus duplex DNA by fluorescence spectroscopic method.
The subject of data set [5] is M14. The experiment in a line: Dark toxicity in human M14 cells assessed as increase in LDH release at 5 uM measured after 20 mins by spectrophotometric method. The class given is cell-based. To be noted: m14, 20 min. The gist of the method:
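Cells (M14 melanoma, human fibroblasts or rat H9c2 cardiomyocytes) kept 20 min at room temperature in PBS in the dark, with 5 μM compound, given alone or with equimolar 5 μM doxorubicin. Cytotoxicity read as extracellular LDH release. Triplicate measurements, n = 3.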

Data set [6] deals with H9c2. In words: Cytotoxicity against 7 mW/cm'2 irradiated rat H9c2 cells at 5 uM measured after 20 mins by spectrophotometric method. The class given is cell-based. To be noted: h9c2, 20 min. The gist of the method: as §1
In data set [7] the test system is H9c2. In words: Dark toxicity against rat H9c2 cells at 5 uM measured after 20 mins by spectrophotometric method. The class given is cell-based. As to conditions: h9c2, 20 min. The gist of the method:
as §1

Active and inactive are the calls of the source. No cut-off for these calls is given here.

As to `COc1cccc2c1C(=O)c1c(O)c3c(c(O)c1C2=O)C[C@@](O)(C(=O)CO)C[C@@H]3O[C@H]1C[C@H](N)[C@H](O)[C@H](C)O1.Cl` [DOXORUBICIN HYDROCHLORIDE], the Activity result in the data set with Fibroblast [1] is recorded as “Toxic”; with Fibroblast [2], “Toxic”; with M14 [3] it was “Non-Toxic”; in the data set on M14 [5], “Non-Toxic”; in the data set with H9c2 [6], “Toxic”; in the data set with H9c2 [7], “Toxic”. In the data set on M14 [4], the result was inactive. In the data set listed under Bos taurus, the K was determined as 630000 M⁻¹.
